Results published in ChEMBL document CHEMBL2417396 (J Nat Prod, 2013).
Activity calls are given as the source filed them. The rule behind the calls is not given here.

Tests used:
[1] = system: SK-OV-3; test: Cytotoxicity against human SKOV3 cells by SRB assay; format: functional
Summary of the method: (§1)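 Cell lines obtained from ATCC and kept in recommended media containing gentamicin and amphotericin B. Growth inhibition was measured by the NCI standard sulforhodamine B assay. GI50 is the drug concentration calculated to halve net protein increase relative to untreated cells. Values are averages of at least three separate experiments, each run in triplicate.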

[2] = system: Mus musculus; test: Vascular disrupting activity in human PC3 cells xenografted SCID mouse assessed as decrease of blood flow in tumor at 350 mg/kg, ip after 80 mins by bioluminescence imaging analysis; format: functional, organism-based; design: dose 350 mg/kg; details: PC-3
[3] = target: T1, Tubulin (Homo sapiens) (UniProt P68371+Q9H4B7+P0DPH7+P68366+Q13509+Q71U36+P04350+Q3ZCM7+P07437+P68363+Q9BQE3+Q6PEY2+Q13885+Q9BVA1+Q9BUF5); test: Displacement of [3H]colchicine from tubulin (unknown origin) at 5 uM; format: protein-complex assay
Summary of the method: (§2)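 Colchicine binding assay with 1 μM tubulin and 5.0 μM [3H]colchicine. Inhibitor tested at 50, 5 and/or 1 μM.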

[4] = system: NCI-H460; test: Cytotoxicity against human NCI-H460 cells by SRB assay; format: functional; summary of the method: as §1
[5] = system: DU-145; test: Cytotoxicity against human DU145 cells by SRB assay; format: functional; summary of the method: as §1
[6] = Inhibition of bovine brain tubulin polymerization after 20 mins; design: species or system Bos taurus
Summary of the method: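 Purified bovine brain tubulin, 10 μM (1.0 mg/mL), preincubated with a concentration series in glutamate buffer at 30 °C, then cooled to 0 °C. GTP added, then warmed to 30 °C to start assembly. Turbidity read at 350 nm, with disassembly checked by cooling.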

[7] = target: T1, Tubulin (Homo sapiens); test: Displacement of [3H]colchicine from tubulin (unknown origin) at 50 uM; format: protein-complex assay; summary of the method: as §2

SMILES: COc1ccc2c(C(=O)c3cc(OC)c(OC)c(OC)c3)c(-c3ccc(OC)c(OP(=O)(O)O)c3)[nH]c2c1
- GI50 [1]: 22.3 nM
- Activity [2]: Active
- inhibition [3]: 26%
- GI50 [4]: 31.1 nM
- GI50 [5]: 29.7 nM
- IC50 [6]: 4200 nM

SMILES: COc1ccc2c(C(=O)c3cc(OC)c(OC)c(OC)c3)c(-c3ccc(OC)c(O)c3)n(C)c2c1
- GI50 [1]: 2050 nM
- inhibition [7]: 34%
- GI50 [4]: 4140 nM
- GI50 [5]: 2680 nM
- IC50 [6]: > 20000 nM

SMILES: COc1ccc(/C=C\c2cc(OC)c(OC)c(OC)c2)cc1OP(=O)(O)O [FOSBRETABULIN DISODIUM]
- GI50 [4]: 66 nM
- GI50 [5]: 16 nM

SMILES: COc1ccc2c(C(=O)c3cc(OC)c(OC)c(OC)c3)c(-c3ccc(OC)c(OP(=O)(O)O)c3)n(C)c2c1
- GI50 [1]: 8640 nM
- inhibition [7]: 29%
- GI50 [4]: 3560 nM
- GI50 [5]: 4670 nM
- IC50 [6]: > 20000 nM

SMILES: COc1ccc(/C=C\c2cc(OC)c(OC)c(OC)c2)cc1O [COMBRETASTATIN A4]
- GI50 [1]: 0.42 nM
- GI50 [4]: 2.8 nM
- GI50 [5]: 0.54 nM
